Assay results taken from the EternaBench riboswitch data.

System: MS2 coat protein
Assay: apparent Kd, MS2 coat protein; higher = weaker binding; RNA-MaP array; tryptophan 2.4 mM where present
Summary of the method: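 Each design was made on Illumina sequencing-chip clusters by stalled E. coli RNA polymerase and titrated with SNAP-549-labelled MS2 coat protein from 0.7 or 1.5 nM, doubling to 3 µM, in the absence and then the presence of constant ligand. The buffer was 100 mM Tris-HCl pH 7.5, 80 mM KCl, 4 mM MgCl2, BSA, DTT, yeast tRNA and Tween-20. The apparent Kd is the median of filtered per-cluster fits of binding curves, with green signal normalised to red-channel RNA signal and control-cluster median Fmax.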

[1] = designed as: ON switch for tryptophan, no ligand
[2] = ligand present: tryptophan, designed as: ON switch for tryptophan
[3] = designed as: OFF switch for tryptophan, no ligand
[4] = ligand present: tryptophan, designed as: OFF switch for tryptophan

Sequence	apparent Kd [1]	apparent Kd [2]	apparent Kd [3]	apparent Kd [4]
ACAUUAGCCACGGCCGCCACUGCUUUAUGAUUAUAAGGAUUAAUGAACAUGAGGAUCACCCAUGUCAGGACCGGGUGCCUACCAU	29.8 nM	29.7 nM	–	–
UAUCGUCAGACGGCCGCCACUAGAACAUGAGGAUCACCCAUGUAGGUCCUAGAUUCCUCAAUAACUAGGACCGGGUCUGACGAAU	–	–	140 nM	97.3 nM
CGAGUGAGUUCAAUCGAAUAACGGUUUUCGCGAGGACCGGUACGGCCGCCACUCGUGUGAUAUCACACAUGAGGAUCACCCAUGU	37.9 nM	31.6 nM	–	–
GGCACAUAGUCGGCCGCCACUAGAUUUUAGUGGAAUAACAUGAGGAUCACCCAUGUAUUUGGGACUAGGACCGGGACUAUGUGCC	–	–	32.8 nM	22.2 nM
AUAAAUAAUAAAUAAAAUAAAGUGGGUGAACGAGGACCGGUACGGCCGCCACUCGGACAUGAGGAUCACCCAUGUCCAUGUGAAA	–	–	17.2 nM	51.2 nM
AACGUCUUGUCGGCCGCCACUGUAUGGUGCGUGACAUGAAACAUGAGGAUCACCCAUGUAGCAUGCAGGACCGGGACAGUGCCAA	–	–	9.84 nM	17.8 nM
CUACAUUUGUAGAAACCGGUCAACAUUAUUCGAGGACCGGUACGGCCGCCACUCGUAUCAUUUGAUACAUGAGGAUCACCCAUGU	19.2 nM	22.6 nM	–	–
CUAAAUAUAACGGCCGCCACUUACUCAUGAGGUAACAACAUGAGGAUCACCCAUGUUUGAGGAUCAAGGACCGGGUUAUAUUUAG	25.6 nM	19 nM	–	–
GGUUACUCUACGGCCGCCACUGUAAAGUAAAGAUUACUGUACAUGACAUGAGGAUCACCCAUGUACAGGACCGGGUAGUGUAACC	23.1 nM	21.5 nM	–	–
GCUGUGAAGUCGGCCGCCACUGGUUAGUUUUACCUCAUGUAACAUGAGGAUCACCCAUGUAAUUUCAGGACCGGGACAACAGCAA	–	–	278 nM	852 nM
CACGAUUUGUCGGCCGCCACUAAGGUAACUCUUCUCACAUGAGGAUCACCCAUGUGCCCGAAGCUUAGGACCGGGAUAAUGGGUG	118 nM	40.8 nM	–	–
ACAUGAGGAUCACCCAUGUUAAACAGGGUGCGAGGACCGGUACGGCCGCCACUCGGACAUUAUUACGAGUGAAUGGCAACGAUGU	–	–	15.8 nM	15.4 nM
AAUGUAUGGCACAUGAGGAUCACCCAUGUGCGAGGACCGGUACGGCCGCCACUCGGUCCUGGGAUCUUAAUACUAUACAUUAAUG	–	–	10.9 nM	28.2 nM
CGAGUGCUGUCGGCCGCCACUGCACAUGAGGAUCACCCAUGUAAAAGCUGGCUGUGACUGGUGUUCAGGACCGGGACAGGGUCUU	–	–	10.7 nM	25.4 nM
AUUCAUGGAAACAUGACAUAGGGAUCUAGCCGAGGACCGGUACGGCCGCCACUCGCUUGGAGGCACAUGAGGAUCACCCAUGUUA	145 nM	48.7 nM	–	–
UUGCCCAGUACGGCCGCCACUGUGUGCAGGGAGCCCAGGUCCACAUGAGGAUCACCCAUGUACAACAGGACCGGGUACUUGCAAU	–	–	9.36 nM	10.6 nM
ACAUGAGGAUCACCCAUGUCAUGAGGUUCACGAGGACCGGUACGGCCGCCACUCGACAUGAGGGUCACCCGUGAACGGAACACCC	14.8 nM	20 nM	–	–
AAUCAUGAAAACAUGACAUGAGGAUCACUCCGAGGACCGGUACGGCCGCCACUCGCGAGGAGGCACAUGAGGAUCACCCAUGUUA	69 nM	82.7 nM	–	–
GUGCCGCAUUCACAUGAGGAUCACCCAUGUCGAGGACCGGUACGGCCGCCACUCGACGUGCUUACAGGUCCUUUACGGCCCAAUA	–	–	38.1 nM	18.8 nM
CGACUGUAAAGUCGACCGGUCAUCAAUAAUCGAGGACCGGUACGGCCGCCACUCGAUGUGAUUUCACAUGAGGAUCACCCAUGUA	23.9 nM	22.2 nM	–	–
AAUGAGUGGUGGUCAAACAUGGGUGAUCAACGAGGACCGGUACGGCCGCCACUCGAUAACAUGAGGAUCACCCAUGUAAUAAUAA	–	–	234 nM	202 nM
AGAUGAGUCACGGCCGCCACUCUUAUCAGGAUCACCCAUGGUUGACAUGAGGAUCACCCAUGUAUGAGGACCGGGUGAUGAGCAU	–	–	12.2 nM	15.6 nM
